In ChEMBL document CHEMBL3526063, “Metabolism and pharmacokinetics of JM6 in mice: JM6 is not a prodrug for Ro-61-8048” (Drug Metab Dispos, 2012) one finds IC50 data, which are given here for two compounds.

In test [1] the target is Kynurenine 3-monooxygenase (Mus musculus, UniProt Q91WN4). Nature of the test: Inhibition of C57BL/6J mouse KMO assessed as 3-hydroxykynurenine formation preincubated for 5 mins using 100 uM kynurenine as substrate by LC-MS/MS analysis. The method, boiled down:
(§1)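 Liver mitochondrial KMO preparation (mouse C57 BL/6J, rat Wistar, human) at 0.3 mg protein/mL in 100 mM potassium phosphate pH 7.4 with 200 µM NADPH, 0.4 U/mL G6PDH, 3 mM glucose 6-phosphate. Compound pre-incubated 5 min at 25°C, then 100 µM kynurenine added; 40 min (rodent) or 60 min (human). Stopped with TCA; 3-hydroxykynurenine by LC-MS/MS. IC50 from 8-point 3-fold dilutions (top 3 or 30 µM), triplicates, n≥2 runs.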

In test [2] the target is Kynurenine 3-monooxygenase (Rattus norvegicus, UniProt O88867). The experiment in a line: Inhibition of Wistar rat KMO assessed as 3-hydroxykynurenine formation preincubated for 5 mins using 100 uM kynurenine as substrate by LC-MS/MS analysis. The method, boiled down: as §1
The target in test [3] is Kynurenine 3-monooxygenase (Homo sapiens, UniProt O15229). The experiment in a line: Inhibition of human KMO assessed as 3-hydroxykynurenine formation preincubated for 5 mins using 100 uM kynurenine as substrate by LC-MS/MS analysis. The method, boiled down: as §1

In general, IC50 refers to the concentration at which inhibition is half-maximal.

Kynurenine 3-monooxygenase (Rattus norvegicus, UniProt O88867), sequence (O88867 whole entry): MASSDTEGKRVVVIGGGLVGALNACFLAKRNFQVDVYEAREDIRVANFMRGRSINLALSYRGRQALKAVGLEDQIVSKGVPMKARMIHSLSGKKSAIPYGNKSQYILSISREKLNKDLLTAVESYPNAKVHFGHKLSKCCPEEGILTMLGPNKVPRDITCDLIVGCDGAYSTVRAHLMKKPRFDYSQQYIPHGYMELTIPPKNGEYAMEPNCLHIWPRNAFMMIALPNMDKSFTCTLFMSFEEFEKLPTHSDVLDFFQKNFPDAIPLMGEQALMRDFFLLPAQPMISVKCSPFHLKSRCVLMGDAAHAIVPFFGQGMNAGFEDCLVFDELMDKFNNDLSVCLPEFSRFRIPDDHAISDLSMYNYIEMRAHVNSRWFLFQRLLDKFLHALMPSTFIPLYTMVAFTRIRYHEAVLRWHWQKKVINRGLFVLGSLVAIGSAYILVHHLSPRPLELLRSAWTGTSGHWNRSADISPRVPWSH
Kynurenine 3-monooxygenase (Mus musculus, UniProt Q91WN4), sequence (Q91WN4 whole entry): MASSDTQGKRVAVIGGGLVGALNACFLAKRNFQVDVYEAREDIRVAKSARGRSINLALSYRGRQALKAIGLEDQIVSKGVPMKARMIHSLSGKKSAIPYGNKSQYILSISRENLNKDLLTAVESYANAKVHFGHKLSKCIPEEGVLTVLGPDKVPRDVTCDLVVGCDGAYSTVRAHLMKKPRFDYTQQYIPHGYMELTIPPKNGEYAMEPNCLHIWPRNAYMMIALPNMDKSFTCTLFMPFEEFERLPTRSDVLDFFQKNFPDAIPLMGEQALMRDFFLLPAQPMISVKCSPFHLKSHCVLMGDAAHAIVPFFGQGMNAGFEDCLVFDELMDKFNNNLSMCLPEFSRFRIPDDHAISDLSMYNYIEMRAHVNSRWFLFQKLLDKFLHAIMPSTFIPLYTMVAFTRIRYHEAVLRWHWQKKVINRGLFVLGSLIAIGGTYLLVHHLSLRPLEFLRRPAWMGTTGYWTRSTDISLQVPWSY
Kynurenine 3-monooxygenase (Homo sapiens, UniProt O15229), sequence (O15229 whole entry): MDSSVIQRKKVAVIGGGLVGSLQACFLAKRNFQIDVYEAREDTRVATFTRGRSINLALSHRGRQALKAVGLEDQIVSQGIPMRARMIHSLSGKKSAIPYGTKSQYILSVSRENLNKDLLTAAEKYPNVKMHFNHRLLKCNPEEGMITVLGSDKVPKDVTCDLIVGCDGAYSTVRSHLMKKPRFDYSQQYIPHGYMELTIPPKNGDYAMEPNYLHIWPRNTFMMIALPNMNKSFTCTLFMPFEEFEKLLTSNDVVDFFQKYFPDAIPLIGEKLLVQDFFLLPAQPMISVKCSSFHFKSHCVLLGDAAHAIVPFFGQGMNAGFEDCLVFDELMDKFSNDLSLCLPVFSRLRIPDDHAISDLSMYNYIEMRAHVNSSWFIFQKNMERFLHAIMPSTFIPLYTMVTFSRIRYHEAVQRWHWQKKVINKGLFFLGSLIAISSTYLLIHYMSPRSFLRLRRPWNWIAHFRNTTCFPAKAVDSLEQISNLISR

As to `COc1ccc(S(=O)(=O)Nc2nc(-c3cccc([N+](=O)[O-])c3)c(CO)s2)cc1OC`, the IC50 stood at 22 µM in test [1], 11 µM in test [2] and 39 µM in test [3].
As to `COc1ccc(S(=O)(=O)Nc2nc(-c3cccc([N+](=O)[O-])c3)c(CN)s2)cc1OC`, the IC50 was 27 µM in test [1], 10 µM in test [2] and 17 µM in test [3].
